These results are taken from ChEMBL document CHEMBL2331455, “Potent vasorelaxant analogs from chemical modification and biotransformation of isosteviol” (Eur J Med Chem, 2013).

As usually defined, the EC50 is the concentration needed to bring the measured effect to its halfway point.

One data set deals with Aorta. The data set can be described thus: Vasorelaxant activity in Sprague-Dawley rat aorta assessed as reduction of phenylephrine-induced contraction. The class given is functional, tissue-based.
Settings: not given
The method in brief:
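Aortic rings held in HPSS (140 mM NaCl, 5 mM KCl, 2 mM CaCl2, 1 mM MgCl2, 5 mM HEPES, 11 mM glucose, pH 7.4) and equilibrated 2 h with several buffer changes. Isometric force changes were recorded continuously. Acetylcholine served as positive control.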
On to `CC(=O)O[C@@H]1C[C@@]23C[C@]1(C)CC[C@H]2[C@]1(C)CCC[C@@](C)(C(=O)O)[C@H]1C[C@@H]3O`, for which the EC50 was found to be 59.7 nM. On the same count and under the same terms, the same measure for `C[C@@]12CC[C@@H]3[C@@](CC[C@H]4[C@@]3(C)CCC[C@@]4(C)C(=O)O)(C[C@H]1O)C2`: 29.1 nM; for `C[C@@]12CC[C@H]3[C@]4(C)CCC[C@@](C)(C(=O)O)[C@H]4C[C@@H](O)[C@]3(C[C@H]1O)C2`: 39.8 nM. `CC(=O)O[C@@H]1C[C@]23CC[C@H]4[C@@](C)(CCC[C@@]4(C)C(=O)O)[C@@H]2CC[C@@]1(C)[C@@H]3O`: the EC50 is 19.5 nM.

Consider `C[C@@]12CC[C@H]3[C@]4(C)CCC[C@@](C)(C(=O)O)[C@H]4C[C@H](O)[C@]3(C[C@H]1O)C2`, for which the EC50 came to 41.8 nM. Same read-out and setting: the same measure for `CC(=O)OCC[N+](C)(C)C` [ACETYLCHOLINE IODIDE]: 65 nM; for `C[C@@]12CC[C@@H]3[C@@](CC[C@H]4[C@@]3(C)CCC[C@@]4(C)C(=O)O)(CC1=O)C2` [ISOSTEVIOL]: 57.4 nM. Turning to `CC(=O)O[C@@H]1C[C@]23CC[C@H]4[C@@](C)(CCC[C@@]4(C)C(=O)O)[C@@H]2CC[C@@]1(C)C3`, the EC50 came to 4.88 nM. Consider `C[C@@]12CCC[C@@](C)(C(=O)O)[C@H]1CC[C@@]13C[C@@H](O)[C@@](C)(CC[C@@H]21)[C@@H]3O`, for which the EC50 was determined as 303 nM. For `C[C@@]12CC[C@H]3[C@]4(C)CCC[C@@](C)(C(=O)O)[C@H]4C[C@H](O)[C@]3(CC1=O)C2`, the EC50 came to 3.46 nM.

The test system of another data set is Vero. The data set is described as follows: Cytotoxicity against african green monkey Vero cells. It is filed as cell-based. The following applies: chlorocebus sabaeus.
Regarding `C[C@@]12CC[C@H]3[C@]4(C)CCC[C@@](C)(C(=O)O)[C@H]4C[C@H](O)[C@]3(CC1=O)C2`, the Activity entry is “Non-toxic”.
